Shown are actives, neighbours in structure and some others; about 2.6% of the full set was active somewhere.
TDP2 inh – blocks human TDP2 phosphodiesterase activity; recombinant TDP2, T5PNP hydrolysis, p-nitrophenol absorbance 415 nm; 370,000 compounds, 0.34% hits; AID 720702; O95551; inhibition, % at 12.8 µM;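 active means inhibition above the mean of all tested compounds plus 3 SD, set per campaign, cut at about 25% in these data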;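 further: 0% = DMSO with enzyme and 100% = buffer with substrate but no TDP2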
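System – recombinant human TDP2 · Quantity – TDP2 enzyme at 120 nM final · Doses – single concentration, 12.8 µM nominal, with 1% DMSO · Incubation – 2 h at 37 °C · Measured by – epi absorbance of p-nitrophenol freed from T5PNP by hydrolysis · Read-out – % inhibition relative to enzyme-containing and enzyme-free wells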
GSTO1 inh – GSTO1 inhibition, counter-screen for RBBP9 inhibitors; recombinant GSTO1, activity-based probe fluorescence polarization; inhibition, % at 5.96 µM; 300,000 compounds, 1.1% hits;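 active means inhibition above the campaign mean inhibition plus 3 SD, cut at about 35% in these data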;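 further: 0% = GSTO1-1 with DMSO and 100% = wells lacking GSTO1-1 enzyme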
Target sequence (P78417 whole entry, looked up): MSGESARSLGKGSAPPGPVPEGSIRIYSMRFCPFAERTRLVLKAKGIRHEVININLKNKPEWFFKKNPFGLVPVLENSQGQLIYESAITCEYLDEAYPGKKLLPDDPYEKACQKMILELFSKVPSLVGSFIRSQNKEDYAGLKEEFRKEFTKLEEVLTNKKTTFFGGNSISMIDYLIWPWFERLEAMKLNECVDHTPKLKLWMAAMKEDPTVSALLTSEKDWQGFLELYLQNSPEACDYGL
Apaf1 inhib – human Apaf-1 inhibition; O14727; reconstituted apoptosome caspase-3 activity, DEVD-Rh110 fluorescence; inhibition, % at 20 µM; 330,000 compounds, 0.71% hits; AID 489030; active means inhibition of at least 40% at 20 µM;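 further: plate controls were DMSO wells for no effect and DEVD-CHO caspase inhibitor wells for full effect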
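Material: cell-free apoptosome with Apaf-1, procaspase-3 and caspase-9; Buffer or medium: Hepes pH 7.5 with detergent and BSA; Reagent: cytochrome c trigger plus (Z-DEVD)2-Rh110 caspase-3 substrate; Times: compound with Apaf-1, dATP, procaspase-3 30 min, then 50 min reaction, room temperature; Technique: Rh110 fluorescence intensity.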
PAD4 FP inh – PAD4 (human) enzyme inhibition. Q9UM07. recombinant PAD4, RCA probe fluorescence polarization. inhibition, % at 6.36 µM. 330,000 compounds, 0.41% hits. AID 485272;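 active means percent inhibition above a cutoff equal to the mean of all tested compounds plus 3 SD, cut at about 15% in these data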;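 further: 0% = PAD4 with RCA probe and DMSO and 100% = probe without PAD4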
PRMT1 inh – blocks human protein arginine methyltransferase 1; Q99873; recombinant PRMT1, activity-based probe fluorescence polarization; inhibition, % at 2.79 µM; 370,000 compounds, 1.3% hits; AID 652257;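 active means inhibition above about 21% made by adding two undisclosed values, limit read from the data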
Target sequence (Q99873 whole entry, looked up): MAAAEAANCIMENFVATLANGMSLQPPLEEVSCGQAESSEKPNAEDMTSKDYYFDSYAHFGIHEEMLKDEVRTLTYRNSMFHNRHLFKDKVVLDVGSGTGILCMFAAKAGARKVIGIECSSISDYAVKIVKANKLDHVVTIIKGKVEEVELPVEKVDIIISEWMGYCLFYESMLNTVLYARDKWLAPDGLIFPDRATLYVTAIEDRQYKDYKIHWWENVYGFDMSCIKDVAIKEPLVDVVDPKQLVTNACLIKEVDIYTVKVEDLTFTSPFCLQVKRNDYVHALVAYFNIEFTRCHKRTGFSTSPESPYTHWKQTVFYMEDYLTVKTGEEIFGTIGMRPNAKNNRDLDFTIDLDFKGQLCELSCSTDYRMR
GSTO1 inh conf – GSTO1 (human) inhibition, confirmation. 2,400 compounds, 54% hits. shares compounds with GSTO1 inh. inhibition, % at 5.96 µM. recombinant GSTO1, probe fluorescence polarization;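 active means inhibition above the primary screen's cutoff, its mean inhibition plus 3 SD, cut at about 35% in these data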;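 further: loss of polarization as inhibitors block binding of rhodamine sulfonate ester activity probe; 0% = GSTO1 with DMSO and 100% = wells lacking GSTO1 enzyme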
PAD4 confirm – PAD4 (human) inhibition, confirmed; recombinant PAD4, RCA probe fluorescence polarization; 1,200 compounds, 28% hits; inhibition, % at 6.36 µM; shares compounds with PAD4 FP inh;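 active means mean inhibition across replicates above the hit cutoff set by the earlier primary screen, cut at about 15% in these data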;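 further: inhibitors block active-site labeling by the probe so polarization falls; 0% = PAD4 with probe and DMSO and 100% = probe without PAD4 enzyme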
Apaf-1 inh conf – confirmation of Apaf-1 inhibitors; shares compounds with Apaf1 inhib; reconstituted apoptosome, caspase-3 DEVD-Rh110 fluorescence; inhibition, % at 20 µM; 1,800 compounds, 25% hits; AID 504614;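 active means mean inhibition of at least 40% at 20 µM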;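 further: plate controls were DMSO wells for no effect and DEVD-CHO caspase inhibitor control wells for full effect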
Rh110 interf inh – counter-screen for Apaf-1 inhibitors: fluorescence interference | 1,800 tested, under 10 active | activation (fluorescence interference), % at 20 µM | Rh110 fluorescence interference, quenched caspase reaction | shares compounds with Apaf1 inhib;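 active means signal rise of 40% or more at 20 µM, treated as a fluorescence artifact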
Apaf1 inh interf – shows fluorescence interference in the Apaf-1 inhibitor assay format; AID 588538; IC50, µM; fluorescence interference counterscreen, Apaf-1 assay format; 460 tested, under 10 active; shares compounds with Apaf1 inhib; call rule not given here
TDP2 inh conf – human TDP2 inhibition, confirmation. shares compounds with TDP2 inh. recombinant human TDP2, absorbance read-out. inhibition, % at 12.8 µM. 1,100 compounds, 22% hits. AID 743263; in the data active means inhibition above about 25%;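 further: 0% = vehicle with enzyme and 100% = no enzyme buffer only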
* = called active by the depositor; . = no result shown.

SMILES	TDP2 inh	GSTO1 inh	Apaf1 inhib	PAD4 FP inh	PRMT1 inh	GSTO1 inh conf	PAD4 confirm	Apaf-1 inh conf	Rh110 interf inh	TDP2 inh conf	others
Cc1ccc(NC2=CC(=O)C(=O)c3ccccc32)cc1	69.7*	77.1*	86.9*	39.1*	1.3	72.9*	.	.	.	38.5*
O=C(O)c1cc2ccccc2c2c1C(=O)c1ccccc1-2	-1.8	.	.	.	0.0	.	.	.	.	.
CN(C)S(=O)(=O)c1ccc(C(=O)NC(=O)CSc2ccccc2)cc1	-2.0	-0.6	-0.9	1.2	1.6	.	.	.	.	.
COC(=O)c1cc(C)nc2c1C(=O)C(=O)C=C2N1CCOCC1	87.4*	99.5*	98.5*	72.2*	0.2	95.3*	67.2*	100.2*	4.4	88.6*	Apaf1 inh interf=>100
O=S(=O)(Nc1ccc(O)c2ccccc12)c1cccs1	49.8*	64.3*	52.4*	21.1*	15.8	16.0	-4.8	.	.	30.1*
Nc1ccc2c(c1)C(=O)C(=O)c1ccccc1-2	97.6*	94.2*	97.5*	82.4*	6.8	94.2*	72.9*	99.2*	2.2	87.0*	Apaf1 inh interf=>100
COCCNC(=S)N(C)[C@H]1C[C@H]2c3[nH]c4c(-c5ccccc5)cccc4c3CCN2C(=O)[C@H]1[C@H](C)O	-3.2	.	.	.	-0.1	.	.	.	.	.
Cc1[nH][nH]c(=O)c1C(c1ccc(-c2ccccc2C(=O)O)o1)c1c(C)[nH][nH]c1=O	45.4*	69.7*	.	51.2*	9.8	7.8	-6.1	.	.	39.2*
COc1ccccc1NCCC(=O)O	12.3	0.1	-34.0	1.0	-0.2	.	.	.	.	.
Cc1nnc(SCC(=O)Nc2nc3ccccc3s2)n(N)c1=O	9.8	4.7	-16.4	8.8	0.8	.	.	.	.	.
C#CCOc1ccc(/C=C2/C(=O)N(c3cccc(C(=O)O)c3)N=C2C)cc1OC	71.4*	70.5*	42.6*	39.3*	6.1	8.5	2.6	27.6	19.0	18.1
CCc1nc2ccc(C(=O)NCCc3ccc(OC)c(OC)c3)cc2nc1CC	-4.0	-1.1	-1.0	-0.4	-0.2	.	.	.	.	.
C=CCOc1ccc(Br)cc1/C=C1/SC(=Nc2ccc(C(=O)O)cc2)NC1=O	2.4	.	.	.	4.4	.	.	.	.	.
NS(=O)(=O)c1ccc(NC2=CC(=O)C(=O)c3ccccc32)cc1	60.9*	84.4*	95.0*	28.3*	15.8	87.6*	61.5*	97.6*	-2.2	63.1*	Apaf1 inh interf=>100
CCCNC1=C(N(C(C)=O)c2cccc(F)c2)C(=O)c2ccccc2C1=O	26.1*	54.6*	.	17.5*	-4.2	40.5*	-5.3	.	.	25.1*
CCN(C(=O)CSc1nnc(-c2ccc(C)cc2)n1N)c1c(N)n(Cc2ccccc2)c(=O)[nH]c1=O	0.1	.	-0.2	.	-0.5	.	.	.	.	.
COc1cccc(C(C[N+](=O)[O-])c2c(C)[nH]n(-c3ccccc3)c2=O)c1 (stereo unspecified)	27.7*	80.7*	97.0*	34.6*	-0.8	4.1	-0.9	15.9	-7.1	21.3
COc1cc(/C=C2\C(=O)N(c3ccc(NC(C)=O)cc3)N=C2c2ccccc2)ccc1O	53.9*	75.9*	39.0	62.4*	15.7	26.5	5.2	.	.	12.1
COC(=O)[C@H]1C[C@@]2(N3CCCC3)c3ccccc3N(C(=O)OC(C)(C)C)[C@H]2N1C(=O)OC(C)(C)C	2.3	.	.	.	0.6	.	.	.	.	.
CC(=O)N(/N=C1\Sc2ccccc2C1=O)c1ccccc1C	62.9*	40.8*	89.8*	-18.4	11.7	70.8*	.	84.8*	11.3	63.1*	Apaf1 inh interf=>100
Cc1oc2c(c1C(=O)c1ccccc1)C(=O)C(=O)c1ccccc1-2	38.5*	85.0*	91.4*	74.0*	4.3	91.1*	.	.	.	54.7*
COc1ccccc1/C=C1/C(=O)N(c2ccccc2)N=C1C	80.2*	45.8*	92.5*	47.8*	4.2	12.6	-1.1	21.2	7.0	13.8
COC(=O)c1cc2c(c3c4cc(F)ccc4n(S(=O)(=O)c4ccccc4)c13)C(=O)N(Cc1ccc(N(C)C)cc1)C2	2.5	.	.	.	-2.9	.	.	.	.	.
COc1ccc(S(=O)(=O)N2CCCCC2)cc1NC(=O)CSc1ncnc2ccccc12	7.7	0.9	11.6	8.3	1.8	.	.	.	.	.
CCc1ccc(-c2cc(C)no2)cc1S(=O)(=O)NCc1ccccc1OC	-7.3	-13.5	17.2	-5.4	-2.7	.	.	.	.	.
SMILES	TDP2 inh	GSTO1 inh	Apaf1 inhib	PAD4 FP inh	PRMT1 inh	GSTO1 inh conf	PAD4 confirm	Apaf-1 inh conf	Rh110 interf inh	TDP2 inh conf	others
CN(C)c1cccc2c(S(=O)(=O)Nc3ccccn3)cccc12	55.7*	45.2*	37.9	-8.8	-1.0	6.7	.	.	.	21.4
CC1=NN(c2ccc(C)cc2C)C(=O)C1C(c1ccccc1O)C1C(=O)N(c2ccc(C)cc2C)N=C1C (stereo unspecified)	79.1*	55.6*	96.9*	45.2*	0.1	10.3	-15.6	23.4	-2.1	12.2
CC1(C)Cc2ccccc2C2=NNC(=O)C2=N1	28.2*	55.5*	62.1*	3.6	-2.3	81.8*	.	63.9*	2.9	34.1*	Apaf1 inh interf=>100
CC1=NNC(=O)C1CC(=O)N/N=C/C(C)=C/c1ccccc1 (stereo unspecified)	-2.4	5.9	-4.6	-0.3	-2.4	.	.	.	.	.
O=C1C=C(O)c2cccc(O)c2C1=O	32.2*	43.0*	43.8*	16.0*	24.8*	40.5*	4.5	.	.	13.3
COC(=O)c1ccc(-c2ccc(C(c3c(C)[nH][nH]c3=O)c3c(C)[nH][nH]c3=O)o2)cc1	25.5*	38.0*	44.0*	-7.6	10.6	34.1	.	41.8*	-0.2	25.4*	Apaf1 inh interf=>100
CN1c2ccccc2C(C)(C)C12C=Nc1c(ccc3ccccc13)O2 (stereo unspecified)	33.3*	90.3*	25.8	-1.0	0.5	5.5	.	.	.	4.8
CC(=O)[C@@H]1[C@@H](C(=O)c2ccc(F)cc2)[C@]2(C(=O)Nc3ccccc32)[C@H]2C=Cc3cc(F)ccc3N12	11.7	6.7	-8.9	-2.3	5.5	.	.	.	.	.
O=C(NC1(O)C(=O)c2ccccc2C1=O)c1ccccc1	53.9*	76.6*	93.5*	6.7	2.8	81.8*	.	96.5*	1.9	83.9*	Apaf1 inh interf=>100
O=c1c(-c2ccc(Br)cc2)[n+]([O-])c2ccccc2n1OCc1ccccc1	-10.0	-6.6	-24.1	-5.4	-4.6	.	.	.	.	.
O=C(NCCc1c[nH]c2ccccc12)OCc1cn(Cc2cc(F)cc(F)c2)nn1	-7.7	.	.	.	1.3	.	.	.	.	.
COc1cc(CNc2ccc(O)cc2)cc(Br)c1OCc1ccccc1	36.2*	52.6*	20.2	9.6	8.6	0.6	.	.	.	-4.6
O=C(CSc1nc(C2CC2)nc2ccccc12)N1CCCCC1	-3.3	-28.6	-5.9	4.0	-0.8	.	.	.	.	.
